Tests used:
[1] = organism: Rattus norvegicus; assay: T cell-decreasing effect in spleen cells of WKAH rat which were injected into foot-pad of LEW rat.; assay type: functional; settings: read-out: ID50 (the source's name)
How it was run: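 T-cell decrease was measured in the popliteal node gain model: WKAH spleen cells (5 × 10⁶) injected into the LEW rat footpad, with oral dosing for 4 days from the day of injection. Blood T-cells were counted by two-colour flow cytometry with FITC anti-rat CD3 (1F4) and PE anti-rat CD45RA (OX-33). Value is ID₅₀ (mg/kg).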

[2] = organism: Rattus norvegicus; assay: Immunosuppressive activity against LEW rats injected with spleen cells of WKAH rat in Popliteal Lymph Node Gain Assay.; assay type: functional; settings: read-out: ID50 (the source's name)
How it was run: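 Popliteal lymph node gain: WKAH rat (RT1^k) spleen cells, 5 × 10⁶, injected into footpad of LEW rats (RT1^l) to enlarge the draining popliteal node. Compound given orally for 4 days starting on the day of cell injection, then popliteal node weighed. Value is ID₅₀ (mg/kg).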

[3] = test system: Rattus norvegicus; assay: Immunosuppressive activity against skin allograft in F344 recipient (rat) from LEW donor (rat) at a concentration of 10 mg/kg; Toxic; assay type: functional, organism-based; set-up: dose 10 mg/kg
[4] = test system: Rattus norvegicus; assay: Immunosuppressive activity against skin allograft in F344 recipient (rat) from LEW donor (rat) at a concentration of 0.3 mg/kg; assay type: functional
How it was run: (§1)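 MHC-compatible skin allograft: LEW (RT1^l) donor skin to F344 (RT1^lv1) recipients, all rats 4-6 weeks old. Full-thickness 2.0 × 2.0 cm grafts were placed on the recipient's lateral thorax under sterile bactericidal gauze. Read-out was mean survival time in days ± SE, with four animals per group. Deaths were scored as toxic.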

[5] = test system: Rattus norvegicus; assay: Immunosuppressive activity against skin allograft in F344 recipient (rat) from LEW donor (rat) at a concentration of 3 mg/kg; assay type: functional; how it was run: as §1
[6] = organism: Rattus norvegicus; assay: Lymphocyte-decreasing effect against F344 rats.; assay type: functional; settings: for ED50: read-out: ID50 (the source's name)
How it was run: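 F344 rats aged 5 weeks were dosed intraperitoneally in 20% hydroxypropyl-β-cyclodextrin. Peripheral blood was taken 24 h later and total lymphocytes counted by lymphocyte gating. ID₅₀/ID₈₀ is the lowest dose lowering the lymphocyte count by 50% or 80% of the vehicle-treated control.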

[7] = test system: Rattus norvegicus; assay: Immunosuppressive activity against skin allograft in F344 recipient (rat) from LEW donor (rat) at a concentration of 1 mg/kg; assay type: functional; how it was run: as §1
[8] = test system: Rattus norvegicus; assay: Immunosuppressive activity against skin allograft in F344 recipient (rat) from LEW donor (rat) at a concentration of 0.1 mg/kg; assay type: functional; how it was run: as §1
[9] = test system: Rattus norvegicus; assay: Immunosuppressive activity against skin allograft in F344 recipient (rat) from LEW donor (rat) at a concentration of 3 mg/kg; Toxic; assay type: functional, organism-based; set-up: dose 3 mg/kg
[10] = test system: Rattus norvegicus; assay: Immunosuppressive activity against skin allograft in F344 recipient (rat) from LEW donor (rat) at a concentration of 30 mg/kg; assay type: functional; how it was run: as §1
[11] = test system: Rattus norvegicus; assay: Immunosuppressive activity against skin allograft in F344 recipient (rat) from LEW donor (rat) at a concentration of 10 mg/kg; assay type: functional; how it was run: as §1

SMILES	ED50 [1]	ED50 [2]	ID80 [6]	ED50 [6]	MST [7]	further results
CCCCCCCOc1ccc(CC[C@](N)(CO)CCC)cc1	> 10 mg/kg	> 10 mg/kg				
CCCCCCCOc1ccc(CC[C@@](C)(N)CO)cc1.Cl	0.0092 mg/kg					
CCCCCCCCCCCCCCC(N)(CO)CO.Cl			0.3 mg/kg	0.3 mg/kg	37.3 days	MST [3]: Toxic; MST [4]: 26.5 days; MST [5]: 45.5 days; MST [8]: 13.8 days
CCCCCCCCc1cccc(CCC(N)(CO)CO)c1.Cl			>3 mg/kg	> 3 mg/kg		
CCCCCCCCc1ccc(CCC(N)(CO)CCO)cc1 (stereo unspecified)	0.12 mg/kg	0.009 mg/kg				
CCCCCCCCc1ccc(CCC(N)CO)cc1.Cl (stereo unspecified)	> 10 mg/kg	> 10 mg/kg				
CCCCCCCC(O)c1ccc(CCC(N)(CO)CO)cc1 (stereo unspecified)			0.3 mg/kg	0.1 mg/kg		
CCCCCCCCc1ccc(CCC(C)(N)CCO)cc1.Cl (stereo unspecified)	> 10 mg/kg	> 10 mg/kg				
CCCCCCCOc1ccc(CCC(N)(CO)C(C)C)cc1.Cl (stereo unspecified)	4.5 mg/kg					
CCCCCCCOc1ccc(CCC(N)(CC)CO)cc1.Cl (stereo unspecified)	0.044 mg/kg					
CCCCCCCOc1ccc(CCC(N)(CO)CCC)cc1 (stereo unspecified)	7.3 mg/kg					
CCCCCCCCCCCCCCc1ccc(CCC(N)(CO)CO)cc1.Cl			>3 mg/kg	1 mg/kg		
CCCCCCCCCCc1ccc(CCC(N)(CO)CO)cc1.Cl			0.1 mg/kg	0.1 mg/kg	48 days	MST [4]: 37.8 days; MST [8]: 20 days; MST [9]: Toxic
CCCCCCCCCc1ccc(CCC(N)(CO)CO)cc1.Cl			0.1 mg/kg	0.03 mg/kg	32 days	MST [4]: 23 days; MST [9]: Toxic
CCCCCCCCc1ccc(CCC(N)(CO)CO)s1.Cl			>3 mg/kg	1 mg/kg	17.3 days	MST [4]: 13 days; MST [5]: 21 days
CCCCCCCN(C)c1ccc(CCC(N)(CO)CO)cc1.Cl			1 mg/kg	1 mg/kg	21.3 days	MST [3]: Toxic; MST [5]: 29 days
CCCCCCCCc1ccc(CCC(N)(CCO)CCO)cc1	> 10 mg/kg	> 10 mg/kg				
CCCCCCCCc1ccccc1CCC(N)(CO)CO.Cl			>3 mg/kg	> 3 mg/kg		
C/C=C/C[C@@H](C)[C@@H](O)[C@H]1C(=O)N[C@@H](CC)C(=O)N(C)CC(=O)N(C)[C@@H](CC(C)C)C(=O)N[C@@H](C(C)C)C(=O)N(C)[C@@H](CC(C)C)C(=O)N[C@@H](C)C(=O)N[C@H](C)C(=O)N(C)[C@@H](CC(C)C)C(=O)N(C)[C@@H](CC(C)C)C(=O)N(C)[C@@H](C(C)C)C(=O)N1C [CYCLOSPORINE]	> 30 mg/kg		>30 mg/kg	> 30 mg/kg	8 days	MST [5]: 10.8 days; MST [10]: 19.8 days
CCCCCCCOc1ccc(CC[C@@](N)(CO)CCO)cc1.Cl	0.018 mg/kg	0.017 mg/kg				
CCCCCCCOc1ccc(CC[C@@](N)(CO)CCC)cc1	4.4 mg/kg					
CCCCCCCCCCCCc1ccc(CCC(N)(CO)CO)cc1.Cl			1 mg/kg	0.1 mg/kg	40.5 days	MST [3]: Toxic; MST [4]: 22.8 days; MST [5]: 53 days; MST [8]: 12 days

SMILES	ED50 [1]	ED50 [2]	ID80 [6]	ED50 [6]	MST [7]	further results
CCCCCCCc1ccc(CCC(N)(CO)CO)cc1.Cl			0.3 mg/kg	0.1 mg/kg		
CCCCCCCOc1ccc(CCC(N)(CO)CO)cc1.Cl	0.014 mg/kg		0.1 mg/kg	0.03 mg/kg	33.8 days	MST [3]: Toxic; MST [4]: 23.5 days; MST [5]: 39.5 days; MST [8]: 15 days
CCCCc1ccc(CCCCCCC(N)(CO)CO)cc1.Cl			1 mg/kg	0.3 mg/kg		MST [5]: 9.8 days; MST [11]: 13.5 days
CCCCCCCCc1ccc(CCC(N)(CO)CO)cc1.Cl [FINGOLIMOD HYDROCHLORIDE]	0.024 mg/kg	0.0097 mg/kg	0.1 mg/kg	0.03 mg/kg	39.5 days	MST [3]: Toxic; MST [4]: 31.3 days; MST [5]: 52 days; MST [8]: 25.3 days
CCc1ccc(CCCCCCCCC(N)(CO)CO)cc1.Cl			>3 mg/kg	> 3 mg/kg		MST [5]: 8.5 days; MST [11]: 8.6 days
CCCCCCCCc1ccc(CCC(N)(CO)C(=O)O)cc1 (stereo unspecified)	> 10 mg/kg	> 10 mg/kg				
CCCCCCCCCCc1ccc(C(N)(CO)CO)cc1.Cl			>3 mg/kg	0.3 mg/kg		
CCCCCCCCCCCCCc1ccc(CCC(N)(CO)CO)cc1.Cl			1 mg/kg	0.03 mg/kg		
CCCCCCCC(=O)c1ccc(CCC(N)(CO)CO)cc1			0.3 mg/kg	0.03 mg/kg	32.5 days	MST [4]: 25.5 days; MST [8]: 19.8 days; MST [9]: Toxic
C=CCC(N)(CO)CCc1ccc(OCCCCCCC)cc1 (stereo unspecified)	3.1 mg/kg	1.9 mg/kg				
Cl.NC(CO)(CO)CCCCCCCCCCc1ccccc1			1 mg/kg	0.3 mg/kg	27 days	MST [4]: 21.5 days; MST [8]: 11.5 days; MST [9]: Toxic
CCCCCCCOc1ccc(CC[C@](N)(CO)CCO)cc1.Cl	4.2 mg/kg	4.2 mg/kg				
CCCCCCCSc1ccc(CCC(N)(CO)CO)cc1			0.03 mg/kg	0.03 mg/kg	44.5 days	MST [4]: 36 days; MST [8]: 22.3 days; MST [9]: Toxic
CCCCCCCc1ccc(CCCC(N)(CO)CO)cc1.Cl			>3 mg/kg	> 3 mg/kg		MST [5]: 9 days; MST [11]: 10.5 days
CCCCCCC/C(=N\O)c1ccc(CCC(N)(CO)CO)cc1			1 mg/kg	0.03 mg/kg		
CCCCCCc1ccc(CCCCC(N)(CO)CO)cc1			>3 mg/kg	> 3 mg/kg		MST [5]: 13.8 days; MST [11]: 18.8 days
CCCCCCCCCCCc1ccc(CCC(N)(CO)CO)cc1.Cl			0.1 mg/kg	0.1 mg/kg	39.3 days	MST [4]: 23.3 days; MST [9]: Toxic
CCCCCCCCCc1ccc(CC(N)(CO)CO)cc1.Cl			>3 mg/kg	> 3 mg/kg		MST [5]: 9.8 days; MST [11]: 11.8 days
CCCCCCCOc1ccc(CCC(N)(CO)CCO)cc1 (stereo unspecified)	0.055 mg/kg	0.038 mg/kg				
CCCCCCCCc1ccc(CCC(N)(CO)CCCO)cc1.Cl (stereo unspecified)	0.021 mg/kg	0.085 mg/kg				
CCCCCCCOc1ccc(CCC(N)(CO)CCCC)cc1 (stereo unspecified)	> 10 mg/kg	> 10 mg/kg				

Reference: ChEMBL document CHEMBL1133083, “Synthesis and immunosuppressive activity of 2-substituted 2-aminopropane-1,3-diols and 2-aminoethanols” (2000)
